Measured values as given in ChEMBL document CHEMBL2146443, “Cytotoxicity and DNA binding property of phenanthrene imidazole with polyglycol side chains” (Bioorg Med Chem Lett, 2012).
The source made the active and inactive calls. The rule behind the calls is not given here.

Key:
Nucleic Acid [1] = experiment: Binding affinity to calf thymus DNA assessed as change in melting temperature at 5 x 10^-6 M at pH 7.5 relative to control; type: nucleic-acid assay; conditions: Bos taurus
KB = experiment: Antiproliferative activity against human KB cells by MTT assay; type: functional, cell-based
Nucleic Acid [2] = experiment: Binding affinity to calf thymus DNA at 4 x 10^-5 M at pH 7.5 by UV-Vis spectrophotometry; type: nucleic-acid assay; conditions: Bos taurus
How it was run: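 UV–vis titration: compound at 4.0 × 10^-5 M with Ct-DNA added (0–400 μM) in 1 mM phosphate buffer pH 7.5, 20 mM NaCl, 5% DMSO (v/v), 25 °C. Absorbance read over 300–400 nm to avoid DNA interference; binding constants fitted at maximum absorption band.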

Bel-7402 = experiment: Antiproliferative activity against human Bel7402 cells by MTT assay; type: functional, cell-based
Nucleic Acid [3] = experiment: Binding affinity to calf thymus DNA at 2 x 10^-5 M at pH 7.5 by circular dichroism; type: nucleic-acid assay; conditions: Bos taurus
How it was run: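 Circular dichroism of Ct-DNA (6.0 × 10^-5 M) alone and with compound (2.0 × 10^-5 M), in 10 mM phosphate buffer pH 7.5 with 20 mM NaCl and 5% DMSO, 25 °C.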

HL-60 = experiment: Antiproliferative activity against human HL60 cells by MTT assay; type: functional, cell-based
Nucleic Acid [4] = experiment: Binding affinity to calf thymus DNA at 4 x 10^-5 M at pH 7.5 by fluorescence spectrophotometry; type: nucleic-acid assay; conditions: Bos taurus
How it was run: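 Emission quenching: compound at 4.0 × 10^-5 M, excitation 320 nm, 5.0 nm slits, titrated with Ct-DNA 0–400 μM in 1 mM phosphate buffer pH 7.5, 20 mM NaCl, 5% DMSO, 25 °C. F/F0 plotted against DNA concentration; Stern-Volmer constants derived.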

BGC-823 = experiment: Antiproliferative activity against human BGC823 cells by MTT assay; type: functional, cell-based
[5] = Solubility in phosphate buffer at pH 7.5; type: physicochemical

SMILES | ΔTm (Nucleic Acid [1]) | IC50 (KB) | K (Nucleic Acid [2]) | IC50 (Bel-7402) | Activity (Nucleic Acid [3]) | IC50 (HL-60) | Activity (Nucleic Acid [4]) | IC50 (BGC-823) | solubility [5]
Cn1c(-c2ccc(OCCO)cc2)[n+](C)c2c3ccccc3c3ccccc3c21 | 4.8 °C | 14.5 µM | 1.68 ×10⁶ /M | 14.1 µM | Active | 24.8 µM | Active | 10.7 µM | –
Cn1c(-c2ccc(OCCOCCOCCO)cc2)[n+](C)c2c3ccccc3c3ccccc3c21 | 4 °C | 9.12 µM | 0.709 ×10⁶ /M | 10.6 µM | Active | 15.6 µM | Active | 7.01 µM | –
OCCOc1ccc(-c2nc3c4ccccc4c4ccccc4c3[nH]2)cc1 | – | 7.03 µM | – | 4.65 µM | – | 11.3 µM | – | 6.36 µM | Insoluble
Cn1c(-c2ccc(OCCOCCO)cc2)[n+](C)c2c3ccccc3c3ccccc3c21 | 4.2 °C | 11 µM | 1.51 ×10⁶ /M | 10.7 µM | Active | 12.1 µM | Active | 9.35 µM | –
OCCOCCOCCOc1ccc(-c2nc3c4ccccc4c4ccccc4c3[nH]2)cc1 | – | 44.6 µM | – | 27.9 µM | – | 11.9 µM | – | 24.2 µM | Insoluble
OCCOCCOc1ccc(-c2nc3c4ccccc4c4ccccc4c3[nH]2)cc1 | – | 30.7 µM | – | 18.1 µM | – | 8.14 µM | – | 22.5 µM | Insoluble
